Only some compounds are listed: those with a hit (about 3.7% of all), similar ones and a draw of the others.
XBP1 UPR activ: activators of adaptive arm of unfolded protein response (XBP1). actives 0.33% (n = 330,000). CHO-XBP1 luciferase reporter, IRE1-XBP1 UPR activation, luminescence; percent of tunicamycin response, DMSO as zero. activation, % at 20 µM;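 active means versus positive control, 20 µM dose yields 30% or more activation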;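 further: 100% = tunicamycin at 10 µg/mL and 0% = DMSO only wells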
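incubation = overnight seeding at 37 °C, 6 h compound treatment at 37 °C | assay system = CHO-XBP1 cells stably carrying IRE1-XBP1-driven luciferase reporter | input = 1000 cells per well | detection = luciferase luminescence | dosing = single point, 20 µM final compound, 1% DMSO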
B2AR ag: human beta-2 adrenergic receptor agonism by FAP; P07550; Am2.2-beta2AR cells, FAP receptor internalization, flow cytometry; response, % (concentration not given with the values); actives 0.43% (n = 340,000); AID 504454;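 active means response above a set limit, near 3 SD of response in nonfluorescent compounds, cut at about 42% in these data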
Dynein transport: blocks dynein driven cargo transport along microtubules | 3617.4 mouse cells, GR-EGFP nuclear translocation imaging; test concentration mostly 20 µM; stimulated with dexamethasone, 1 µM; hits give low values | z-score, hits read low | actives 0.47% (n = 220,000) | AID 1381;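 active means plate z-score of nuclear minus cytoplasmic receptor signal below a set negative limit, without overly bright fluorescence or cell loss, cut at about -3.5 in these data, passing the limit was not always enough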;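 further: z-score of nuclear minus cytoplasmic ring GR-EGFP intensity difference per well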
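Medium: Induction medium lacking tetracycline, stripped serum | Probe or stimulus: 1.0 µM final dexamethasone stimulus | Schedule: 48 h induction, then 1 h compound, then 30 min agonist, 37 °C | Signal: Automated 10x imaging of fixed Hoechst-stained cells | Evaluation: Per-cell GR-EGFP intensity, nucleus versus surrounding cytoplasmic ring, well-averaged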
MDM2 E3 inh: blocks human Mdm2 ubiquitin ligase activity; actives 0.11% (n = 210,000); cell-based MDM2 ubiquitination luciferase reporter, 2 h; 0 = plate control, 100 = twice control, blank-subtracted; Q00987; signal enhancement, % at 5 µM;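 active means signal enhancement of 30% or more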;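 further: luminescence tracks abundance of the self-degrading MDM2-luciferase fusion protein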
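test system = mammalian cells stably expressing self-ubiquitinating, self-degrading MDM2 E3–luciferase fusion | quantity = 2000 cells/well | incubation = cell settling 4 h, compound treatment 2 h, both 37 °C | signal = luminescence with SteadyLite reagent, 15 min at room temperature | evaluation = % enhancement relative to plate controls after blank subtraction | benchmarks = plate controls and plate blanks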
UPR CHOP act: activators of apoptotic arm of unfolded protein response (CHOP); CHO-CHOP luciferase reporter, UPR activation, luminescence; percent of tunicamycin response over DMSO baseline; activation, % at 10 µM; actives 0.34% (n = 330,000);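 active means at 10 µM dose, activation of 40% or more, normalized to positive control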;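 further: 100% = tunicamycin at 10 µg/mL and 0% = DMSO alone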
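assay system = CHO CHOP reporter cells | amount = 500 CHO-CHOP cells per well | buffer or medium = F12 with 10% FBS | incubation = 16-18 h cell attachment, then 6 h compound exposure, 37 °C | detection = luminescence read with Steady-Glo | read-out = percent activation relative to tunicamycin control | controls = tunicamycin high control, DMSO low control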
Mdm2-MdmX inh: disrupts the human Mdm2-MdmX interaction; O15151+Q00987; actives 3% (n = 330,000); inhibition, % at 8 µM; SaOS-2 split-luciferase Mdm2/MdmX complementation, luminescence;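 active means inhibition of at least 50% at 8 µM in the primary screen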
Target sequence (O15151 whole entry, looked up): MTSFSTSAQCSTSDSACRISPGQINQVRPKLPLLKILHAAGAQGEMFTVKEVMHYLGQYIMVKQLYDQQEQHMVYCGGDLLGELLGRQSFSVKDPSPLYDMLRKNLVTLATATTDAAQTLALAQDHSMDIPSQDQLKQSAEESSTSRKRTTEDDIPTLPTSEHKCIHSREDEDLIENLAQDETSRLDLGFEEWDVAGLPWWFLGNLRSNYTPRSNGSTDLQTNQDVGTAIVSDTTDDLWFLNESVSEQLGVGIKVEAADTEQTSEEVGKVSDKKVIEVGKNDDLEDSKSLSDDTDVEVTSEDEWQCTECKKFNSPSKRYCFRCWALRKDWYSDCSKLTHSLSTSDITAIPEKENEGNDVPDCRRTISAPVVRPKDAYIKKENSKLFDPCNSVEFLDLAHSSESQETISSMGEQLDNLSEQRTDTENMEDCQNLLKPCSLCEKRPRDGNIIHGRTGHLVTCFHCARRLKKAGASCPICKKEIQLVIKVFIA
Target sequence (Q00987 whole entry, looked up): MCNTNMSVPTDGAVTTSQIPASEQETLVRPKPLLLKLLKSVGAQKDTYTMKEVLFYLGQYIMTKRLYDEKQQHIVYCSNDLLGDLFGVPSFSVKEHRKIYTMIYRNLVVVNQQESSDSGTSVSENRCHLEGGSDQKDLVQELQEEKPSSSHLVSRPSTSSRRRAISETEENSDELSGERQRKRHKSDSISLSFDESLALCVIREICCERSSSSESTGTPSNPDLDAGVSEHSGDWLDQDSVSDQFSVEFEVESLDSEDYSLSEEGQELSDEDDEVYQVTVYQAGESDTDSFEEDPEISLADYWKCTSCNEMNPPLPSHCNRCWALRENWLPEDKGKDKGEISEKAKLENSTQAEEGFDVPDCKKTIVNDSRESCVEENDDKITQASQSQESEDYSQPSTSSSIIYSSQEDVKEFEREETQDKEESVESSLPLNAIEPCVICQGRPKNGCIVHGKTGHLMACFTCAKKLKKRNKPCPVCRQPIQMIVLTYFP
Mdm2-MdmX conf: human Mdm2/MdmX binding inhibition, confirmed. shares compounds with Mdm2-MdmX inh. luminescent assay. inhibition, % at 8 µM. actives 55% (n = 10,000); in the data active means inhibition above about 40%
FLuc counter: full-length luciferase inhibition in Mdm2/MdmX counter-screen; shares compounds with Mdm2-MdmX inh; SaOS-2 full-length luciferase counterscreen, luminescence; inhibition, % at 8 µM; actives 77% (n = 6,200); AID 504607;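 active means mean inhibition at 8 µM reaching about 37%, which flags the compound as non-specific, limit read from the data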;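 further: p53-null SaOS-2 cells with luciferase driven by a doxycycline-inducible promoter; compound on cells about two nights before reading with doxycycline added after day one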
* = called active by the depositor; nt = no result given.

SMILES	XBP1 UPR activ	B2AR ag	Dynein transport	MDM2 E3 inh	UPR CHOP act	Mdm2-MdmX inh	Mdm2-MdmX conf	FLuc counter
COC(=O)N1C(=O)[C@](Cc2ccccc2)(c2ccccc2)N1C(=O)OC	-3.5	8.6	nt	nt	-2.0	55.3*	24.9	nt
COc1ccc(-n2ncc3c(N(C)C4CCCCC4)ncnc32)cc1	-8.7	-17.9	nt	nt	-9.3	88.4*	91.7*	101.9*
CCN(CC)S(=O)(=O)c1ccc(NC(=O)Nc2cccc(C(F)(F)F)c2)cc1	7.3	10.4	1.1	nt	15.0	93.5*	87.2*	35.2
COc1ccc(NC(=O)c2cccc(Oc3ccc([N+](=O)[O-])cc3Cl)c2)cc1	-3.1	-0.5	-0.891	4.0	-1.7	-5.1	nt	nt
O=[N+]([O-])c1ccc(Oc2cccc(F)c2)c2ccncc12	-0.3	0.1	-0.593	-15.2	-2.0	58.0*	26.5	nt
CNC[C@H](Cc1cccc2ccccc12)NC[C@H](CCSC)NCC1CCC(C(C)(C)C)CC1 (some centres undefined)	6.0	nt	nt	nt	1.9	60.2*	4.8	nt
Cc1ccc2nc3sc(C(=O)N4CCOCC4)c(N)c3cc2c1	-5.3	-8.2	-0.1	-35.4	-8.6	58.7*	60.8*	103.4*
CCCn1c(N)c(N(CCOC)C(=O)CSc2c(Cl)cccc2Cl)c(=O)[nH]c1=O	1.8	3.7	nt	nt	3.0	9.5	nt	nt
O=C(c1ccncc1)N1CCN(S(=O)(=O)c2ccc(F)cc2)CC1	-0.4	8.3	nt	nt	0.9	29.8	nt	nt
COC(=O)c1cc2ccsc2n1Cc1nc(-c2ccc(OC)cc2)oc1C	-5.0	2.0	0.0316	-7.9	0.9	60.4*	5.7	nt
CCCCn1c(N)c(N(CCOC)C(=O)c2ccc(-n3c(C)ccc3C)cc2)c(=O)[nH]c1=O	0.6	-1.0	nt	nt	-0.4	18.8	nt	nt
Cc1c(C#N)c(O)n(CCO)c(=O)c1N=Nc1ccc2c(c1)COC2=O	-1.8	-5.6	-0.159	-15.9	30.6	90.9*	19.1	nt
Cc1cc2c(cc(C(=O)OCC(=O)NCc3cccs3)n2C(C)C)o1	11.5	29.7	-0.338	-15.5	0.2	63.0*	50.4*	76.8*
O=C(CCl)NC(Cc1ccccc1)c1ccccc1 (centres undefined)	-4.3	0.2	0.423	-21.8	0.9	73.6*	51.0*	44.0*
C/C(=N\NC(=O)C1CCCN(S(=O)(=O)c2ccccc2)C1)c1ccccn1 (centres undefined)	1.1	-4.5	-0.353	-25.2	-0.5	70.2*	58.9*	35.2
CC(=O)Nc1nc(C)c(-c2csc(Nc3cccc([N+](=O)[O-])c3)n2)s1	2.7	17.8	-1.41	-27.6	4.1	90.2*	71.2*	35.6
O=C(CCCCn1cnc2c(=S)nc[nH]c21)Nc1ccc(C(=O)O)c(O)c1	nt	-8.1	nt	nt	nt	nt	nt	nt
Cc1nc2ccc(F)cc2cc1C(=O)NCC1CCCO1 (centres undefined)	nt	-5.9	-0.816	-5.1	nt	nt	nt	nt
COc1ccc(C2=Nn3c(nnc3-c3ccccc3F)SC2)cc1OC1CCCC1	17.9	23.9	nt	nt	2.9	99.8*	86.0*	28.6
O=C(Nc1ccncc1)Nc1cccc(C(F)(F)F)c1	-4.4	-2.9	nt	nt	-0.1	48.1	nt	nt
COc1ccc(/C=C/C(=O)N2CCN(C)CC2)cc1S(=O)(=O)N1CCCCC1	0.5	-1.3	-0.124	-5.0	0.5	12.5	nt	nt
CCN(CC)CCCCCCCCOC(=O)c1cc(OC)c(OC)c(OC)c1	-4.6	3.4	nt	nt	-2.8	50.2*	27.8	nt
Cc1ccccc1S(=O)(=O)Cc1ccc(C(=O)N2CC(C)CC(C)C2)o1 (centres undefined)	-4.8	3.6	-0.5	-12.8	2.5	-1.9	nt	nt
C=CCn1c(CNS(=O)(=O)c2ccc(Br)cc2)n[nH]c1=S	-2.7	-4.7	nt	nt	1.2	-10.4	nt	nt
CCS(=O)(=O)C1=NN2C(=N)/C(=C\c3ccc(SCc4ccco4)o3)C(=O)N=C2S1	nt	-11.8	0.3	-1.2	nt	nt	nt	nt
SMILES	XBP1 UPR activ	B2AR ag	Dynein transport	MDM2 E3 inh	UPR CHOP act	Mdm2-MdmX inh	Mdm2-MdmX conf	FLuc counter
Cc1ccc(/C=N/Nc2nncc(-c3ccccc3)n2)o1	-2.5	-13.1	2.3	-2.0	3.3	9.5	nt	nt
CCOc1ccc(S(=O)(=O)Nc2cccc(C(=O)N(C)Cc3cccc(OC)c3OC)c2)cc1	-3.4	0.2	nt	nt	-0.5	-6.1	nt	nt
CN(CCCS(=O)(=O)[O-])c1ccc(/C=C/c2ccc3ccccc3[n+]2C)cc1	6.8	-10.1	nt	nt	-0.3	-15.3	nt	nt
CSC1=NS(=O)(=O)c2c(C)nn(C)c2S1	-6.8	-1.5	-2.37	-13.7	8.3	16.3	nt	nt
O=C(Nc1ccc(Cl)cc1)Nc1nnc(SCc2ccccc2)s1	-1.4	5.1	-0.367	-12.8	1.6	-13.0	nt	nt
CN(C)c1nc(Cl)nc2c1nc(Cl)n2C1CCCCO1 (centres undefined)	nt	-3.9	nt	nt	nt	nt	nt	nt
CC1CCCCN1C(=O)CN1C(=O)NC2(CCCCC2C)C1=O (centres undefined)	1.6	-3.7	nt	nt	-1.6	-10.9	nt	nt
CC1CN(S(=O)(=O)c2cc(C(=O)N(C)Cc3cccs3)ccc2Cl)CC(C)O1 (centres undefined)	-1.0	3.6	nt	nt	-1.4	14.9	nt	nt
COc1ccc(/C=N\NC(=O)c2cccc(F)c2)cc1COc1ccccc1	23.2	27.0	nt	nt	4.0	58.4*	64.0*	74.9*
CCN1CCN(CCNC(=O)C2CCCN(Cc3nc(-c4cccc(Cl)c4)oc3C)C2)CC1 (centres undefined)	-2.0	8.2	0.383	-16.0	-3.3	62.9*	31.9	nt
CCN1C(=O)c2ccc(C(=O)Nc3ccc(O)cc3C)cc2C1=O	-4.1	-8.7	nt	nt	6.9	2.7	nt	nt
Cn1cnnc1Sc1ccc(/C=C/C(=O)c2ccc(O)cc2)cc1[N+](=O)[O-]	5.1	28.4	-0.279	-3.2	11.0	50.5*	38.5	53.4*
COc1cc(-c2ccc(NC(=O)NC3CC3)c(OC)c2)ccc1NC(=O)NC1CC1	-1.8	nt	0.446	-104.6	-0.2	91.2*	57.5*	73.3*
COc1ccc(OC)c(-c2nnc3n2N=C(c2ccc(OC)c(OC4CCCC4)c2)CS3)c1	14.0	26.0	nt	nt	2.2	84.2*	74.7*	66.4*
CC(=O)c1c(C)[nH]c(C(=O)Nc2ccc(C)cn2)c1C	-6.1	-7.0	0.00787	-4.3	-7.6	52.5*	47.6*	73.6*

From PubChem
